{"source": "paper PMC5621377", "about": "(Clinical cancer research : an official journal of the …, 2016)", "system": "patients with Rb+ advanced solid tumors or lymphomas", "experiment": "Safety assessments, adverse events", "format": "in vivo, human", "in_short": "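Oral test compound given daily 3-weeks-on/1-week-off in 28-day cycles, with doses escalated by a Bayesian logistic regression model with overdose control. Safety assessments, including ECGs, were done at baseline and at regular intervals. AEs were graded by CTCAE v4.0 and classed as suspected related to treatment. All patients dosed at least once were included; summaries were descriptive per dose level.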", "key": {"[1]": {"details": "900 mg 3-weeks-on/1-week-off, n = 13"}, "[2]": {"details": "1,200 mg 3-weeks-on/1-week-off, n = 3"}, "[3]": {"details": "RDE 600 mg/day 3-weeks-on/1-week-off"}, "[4]": {"details": "of 67 patients treated at the RDE"}}, "data": [{"smiles": "CN(C)C(=O)c1cc2cnc(Nc3ccc(N4CCNCC4)cn3)nc2n1C1CCCC1", "note": "[ribociclib]", "values": [{"measurement": "Anemia, Grade 3/4, AE suspected related to study treatment", "setting": "[1]", "value": "0 n (%)"}, {"measurement": "Anemia, Grade All, AE suspected related to study treatment", "setting": "[1]", "value": "3 (23) n (%)"}, {"measurement": "Appetite decreased, Grade 3/4, AE suspected related to study treatment", "setting": "[1]", "value": "0 n (%)"}, {"measurement": "Appetite decreased, Grade All, AE suspected related to study treatment", "setting": "[1]", "value": "1 (8) n (%)"}, {"measurement": "Blood creatinine increased, Grade 3/4, AE suspected related to study treatment", "setting": "[1]", "value": "0 n (%)"}, {"measurement": "Blood creatinine increased, Grade All, AE suspected related to study treatment", "setting": "[1]", "value": "2 (15) n (%)"}, {"measurement": "Diarrhea, Grade 3/4, AE suspected related to study treatment", "setting": "[1]", "value": "0 n (%)"}, {"measurement": "Diarrhea, Grade All, AE suspected related to study treatment", "setting": "[1]", "value": "5 (39) n (%)"}, {"measurement": "Fatigue, Grade 3/4, AE suspected related to study treatment", "setting": "[1]", "value": "0 n (%)"}, {"measurement": "Fatigue, Grade All, AE suspected related to study treatment", "setting": "[1]", "value": "10 (77) n (%)"}, {"measurement": "Leukopenia, Grade 3/4, AE suspected related to study treatment", "setting": "[1]", "value": "4 (31) n (%)"}, {"measurement": "Leukopenia, Grade All, AE suspected related to study treatment", "setting": "[1]", "value": "9 (69) n (%)"}, {"measurement": "Lymphopenia, Grade 3/4, AE suspected related to study treatment", "setting": "[1]", "value": "4 (31) n (%)"}, {"measurement": "Lymphopenia, Grade All, AE suspected related to study treatment", "setting": "[1]", "value": "4 (31) n (%)"}, {"measurement": "Nausea, Grade 3/4, AE suspected related to study treatment", "setting": "[1]", "value": "0 n (%)"}, {"measurement": "Nausea, Grade All, AE suspected related to study treatment", "setting": "[1]", "value": "6 (46) n (%)"}, {"measurement": "Neutropenia, Grade 3/4, AE suspected related to study treatment", "setting": "[1]", "value": "5 (39) n (%)"}, {"measurement": "Neutropenia, Grade All, AE suspected related to study treatment", "setting": "[1]", "value": "9 (69) n (%)"}, {"measurement": "Thrombocytopenia, Grade 3/4, AE suspected related to study treatment", "setting": "[1]", "value": "0 n (%)"}, {"measurement": "Thrombocytopenia, Grade All, AE suspected related to study treatment", "setting": "[1]", "value": "6 (46) n (%)"}, {"measurement": "Vomiting, Grade 3/4, AE suspected related to study treatment", "setting": "[1]", "value": "0 n (%)"}, {"measurement": "Vomiting, Grade All, AE suspected related to study treatment", "setting": "[1]", "value": "3 (23) n (%)"}, {"measurement": "Anemia, Grade 3/4, AE suspected related to study treatment", "setting": "[2]", "value": "1 (33) n (%)"}, {"measurement": "Anemia, Grade All, AE suspected related to study treatment", "setting": "[2]", "value": "3 (100) n (%)"}, {"measurement": "Appetite decreased, Grade 3/4, AE suspected related to study treatment", "setting": "[2]", "value": "0 n (%)"}, {"measurement": "Appetite decreased, Grade All, AE suspected related to study treatment", "setting": "[2]", "value": "0 n (%)"}, {"measurement": "Blood creatinine increased, Grade 3/4, AE suspected related to study treatment", "setting": "[2]", "value": "0 n (%)"}, {"measurement": "Blood creatinine increased, Grade All, AE suspected related to study treatment", "setting": "[2]", "value": "0 n (%)"}, {"measurement": "Diarrhea, Grade 3/4, AE suspected related to study treatment", "setting": "[2]", "value": "0 n (%)"}, {"measurement": "Diarrhea, Grade All, AE suspected related to study treatment", "setting": "[2]", "value": "2 (67) n (%)"}, {"measurement": "Fatigue, Grade 3/4, AE suspected related to study treatment", "setting": "[2]", "value": "0 n (%)"}, {"measurement": "Fatigue, Grade All, AE suspected related to study treatment", "setting": "[2]", "value": "3 (100) n (%)"}, {"measurement": "Leukopenia, Grade 3/4, AE suspected related to study treatment", "setting": "[2]", "value": "0 n (%)"}, {"measurement": "Leukopenia, Grade All, AE suspected related to study treatment", "setting": "[2]", "value": "0 n (%)"}, {"measurement": "Lymphopenia, Grade 3/4, AE suspected related to study treatment", "setting": "[2]", "value": "0 n (%)"}, {"measurement": "Lymphopenia, Grade All, AE suspected related to study treatment", "setting": "[2]", "value": "0 n (%)"}, {"measurement": "Nausea, Grade 3/4, AE suspected related to study treatment", "setting": "[2]", "value": "0 n (%)"}, {"measurement": "Nausea, Grade All, AE suspected related to study treatment", "setting": "[2]", "value": "3 (100) n (%)"}, {"measurement": "Neutropenia, Grade 3/4, AE suspected related to study treatment", "setting": "[2]", "value": "1 (33) n (%)"}, {"measurement": "Neutropenia, Grade All, AE suspected related to study treatment", "setting": "[2]", "value": "2 (67) n (%)"}, {"measurement": "Thrombocytopenia, Grade 3/4, AE suspected related to study treatment", "setting": "[2]", "value": "1 (33) n (%)"}, {"measurement": "Thrombocytopenia, Grade All, AE suspected related to study treatment", "setting": "[2]", "value": "2 (67) n (%)"}, {"measurement": "Vomiting, Grade 3/4, AE suspected related to study treatment", "setting": "[2]", "value": "0 n (%)"}, {"measurement": "Vomiting, Grade All, AE suspected related to study treatment", "setting": "[2]", "value": "3 (100) n (%)"}, {"measurement": "Anemia, Grade 3/4, AE suspected related to study treatment", "setting": "All doses, N = 132", "value": "4 (3) n (%)"}, {"measurement": "Anemia, Grade All, AE suspected related to study treatment", "setting": "All doses, N = 132", "value": "34 (26) n (%)"}, {"measurement": "Appetite decreased, Grade 3/4, AE suspected related to study treatment", "setting": "All doses, N = 132", "value": "0 n (%)"}, {"measurement": "Appetite decreased, Grade All, AE suspected related to study treatment", "setting": "All doses, N = 132", "value": "13 (10) n (%)"}, {"measurement": "Blood creatinine increased, Grade 3/4, AE suspected related to study treatment", "setting": "All doses, N = 132", "value": "0 n (%)"}, {"measurement": "Blood creatinine increased, Grade All, AE suspected related to study treatment", "setting": "All doses, N = 132", "value": "14 (11) n (%)"}, {"measurement": "Diarrhea, Grade 3/4, AE suspected related to study treatment", "setting": "All doses, N = 132", "value": "2 (2) n (%)"}, {"measurement": "Diarrhea, Grade All, AE suspected related to study treatment", "setting": "All doses, N = 132", "value": "31 (23) n (%)"}, {"measurement": "Fatigue, Grade 3/4, AE suspected related to study treatment", "setting": "All doses, N = 132", "value": "3 (2) n (%)"}, {"measurement": "Fatigue, Grade All, AE suspected related to study treatment", "setting": "All doses, N = 132", "value": "59 (45) n (%)"}, {"measurement": "Leukopenia, Grade 3/4, AE suspected related to study treatment", "setting": "All doses, N = 132", "value": "22 (17) n (%)"}, {"measurement": "Leukopenia, Grade All, AE suspected related to study treatment", "setting": "All doses, N = 132", "value": "57 (43) n (%)"}, {"measurement": "Lymphopenia, Grade 3/4, AE suspected related to study treatment", "setting": "All doses, N = 132", "value": "21 (16) n (%)"}, {"measurement": "Lymphopenia, Grade All, AE suspected related to study treatment", "setting": "All doses, N = 132", "value": "32 (24) n (%)"}, {"measurement": "Nausea, Grade 3/4, AE suspected related to study treatment", "setting": "All doses, N = 132", "value": "2 (2) n (%)"}, {"measurement": "Nausea, Grade All, AE suspected related to study treatment", "setting": "All doses, N = 132", "value": "56 (42) n (%)"}, {"measurement": "Neutropenia, Grade 3/4, AE suspected related to study treatment", "setting": "All doses, N = 132", "value": "36 (27) n (%)"}, {"measurement": "Neutropenia, Grade All, AE suspected related to study treatment", "setting": "All doses, N = 132", "value": "60 (46) n (%)"}, {"measurement": "Thrombocytopenia, Grade 3/4, AE suspected related to study treatment", "setting": "All doses, N = 132", "value": "10 (8) n (%)"}, {"measurement": "Thrombocytopenia, Grade All, AE suspected related to study treatment", "setting": "All doses, N = 132", "value": "40 (30) n (%)"}, {"measurement": "Vomiting, Grade 3/4, AE suspected related to study treatment", "setting": "All doses, N = 132", "value": "0 n (%)"}, {"measurement": "Vomiting, Grade All, AE suspected related to study treatment", "setting": "All doses, N = 132", "value": "34 (26) n (%)"}, {"measurement": "grade 3/4 neutropenia", "setting": "[3]", "value": 28, "unit": "%"}, {"measurement": "grade 3/4 thrombocytopenia", "setting": "[3]", "value": 9, "unit": "%"}, {"measurement": "treatment-related fatigue, grade 3/4", "setting": "all 132 patients", "value": 2, "unit": "%"}, {"measurement": "treatment-related nausea, grade 3/4", "setting": "all 132 patients", "value": 2, "unit": "%"}, {"measurement": "treatment-related neutropenia, all-grade", "setting": "all 132 patients", "value": 46, "unit": "%"}, {"measurement": "clinically significant arrhythmias", "setting": "all patients", "value": "No clinically significant arrhythmias were observed"}, {"measurement": "patients requiring dose reduction to 400 mg/day", "setting": "[4]", "value": 16}, {"measurement": "patients with dose interruption without reduction", "setting": "[4]", "value": 13}]}]}
